How the values were obtained:
Plasmodium falciparum = experiment: Antiplasmodial activity against Plasmodium falciparum Dd2 assessed as growth inhibition after 72 hrs by SYBR Green I dye based assay; assay type: functional, organism-based; conditions: Dd2, 72 h
Summary of the method: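 Ring-stage parasite cultures at 1% hematocrit and 1% parasitemia, grown 72 h at 37 °C with increasing drug concentrations under 5.05% CO2/4.93% O2/90.2% N2. Viability read by DNA quantitation with SYBR Green I in lysis buffer (0.4 µL dye per mL lysis buffer). IC50 from nonlinear regression curve fitting.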

A2058 [1] = experiment: Antiproliferative activity against human A2058 cells after 96 hrs by CellTitre-Glo luminescent assay; assay type: functional, cell-based; conditions: A2058, 96 h
A2780 = experiment: Antiproliferative activity against human A2780 cells after […] by Alamar Blue assay; assay type: functional, cell-based
[2] = Antiproliferative activity against human H522-T1 cells after 96 hrs by CellTitre-Glo luminescent assay; assay type: functional, cell-based; conditions: H522-T1, 96 h
A2058 [3] = experiment: Selectivity ratio of IC50 for human A2780 cells to IC50 for human A2058 cells; assay type: functional

| Structure (SMILES) | IC50 (Plasmodium falciparum) | IC50 (A2058 [1]) | IC50 (A2780) | IC50 [2] | Ratio IC50 (A2058 [3]) |
| --- | --- | --- | --- | --- | --- |
| Cn1c(=O)/c(=C/c2ccccc2)[nH]c(=O)/c1=C/c1ccccc1 | 6570 nM | – | – | – | – |
| C=C1NC(=O)[C@H]([C@H](C)OC)N(C)C1=O | 50000 nM | – | – | – | – |
| CC[C@H]1C[C@@H]2CC[C@@H](O2)[C@@H](C)C(=O)O[C@H](C)C[C@H]2CC[C@H](O2)[C@H](C)C(=O)O[C@@H](CC)C[C@@H]2CC[C@@H](O2)[C@@H](C)C(=O)O[C@H](C)C[C@H]2CC[C@H](O2)[C@H](C)C(=O)O1 [DINACTIN] | – | 20 nM | 260 nM | 10 nM | 13 |
| CC[C@H]1C[C@@H]2CC[C@@H](O2)[C@@H](C)C(=O)O[C@H](C)C[C@H]2CC[C@H](O2)[C@H](C)C(=O)O[C@@H](C)C[C@@H]2CC[C@@H](O2)[C@@H](C)C(=O)O[C@H](C)C[C@H]2CC[C@H](O2)[C@H](C)C(=O)O1 [MONACTIN] | – | 20 nM | 130 nM | 10 nM | 6.5 |
| C[C@@H]1C[C@H]2CC[C@H](O2)[C@H](C)C(=O)O[C@@H](C)C[C@@H]2CC[C@@H](O2)[C@@H](C)C(=O)O[C@H](C)C[C@H]2CC[C@@H](O2)[C@H](C)C(=O)O[C@@H](C)C[C@@H]2CC[C@@H](O2)[C@@H](C)C(=O)O1 [NONACTIN] | – | 260 nM | 160 nM | 190 nM | – |

Source: ChEMBL document CHEMBL3632503, “Antiproliferative and antiplasmodial compounds from selected Streptomyces species” (Bioorg Med Chem Lett, 2015)
